From PubChem BioAssay
Rows were chosen to be rich in hits. Some 2.9% of all compounds tested hit in one or more screens of this group.
SENP6 inh – SENP6 protease inhibition; Q9GZR1; Recombinant SENP6 catalytic domain, aminoluciferin luminescence; inhibition, % at 10 µM; actives 1.8% (n = 330,000);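 active = inhibition above about 50% at the single tested dose, limit read from the data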
SENP7 block – inhibitors of human SENP7 protease; Q9BQF6; recombinant SENP7, Z-RLRGG-aminoluciferin luminescence, 40 min; actives 1.5% (n = 330,000); inhibition, % at 5 µM; AID 434973;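 active = inhibition above about 50% at the single test dose, limit read from the data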
Target sequence (Q9BQF6 706-1050 limits assumed): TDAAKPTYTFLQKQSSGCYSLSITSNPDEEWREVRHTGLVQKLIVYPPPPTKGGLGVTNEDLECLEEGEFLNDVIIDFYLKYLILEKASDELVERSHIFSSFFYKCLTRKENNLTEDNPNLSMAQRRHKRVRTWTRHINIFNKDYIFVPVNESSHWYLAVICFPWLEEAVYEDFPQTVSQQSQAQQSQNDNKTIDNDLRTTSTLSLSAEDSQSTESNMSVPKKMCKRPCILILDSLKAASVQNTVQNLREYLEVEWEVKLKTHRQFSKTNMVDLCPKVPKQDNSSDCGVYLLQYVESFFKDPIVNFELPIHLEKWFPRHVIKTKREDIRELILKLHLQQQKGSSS
SENP8 block-1 – inhibitors of human SENP8 protease | AID 602440 | inhibition, % at 20 µM | recombinant SENP8, Nedd8 substrate fluorescence | actives 0.64% (n = 360,000); in the data active = inhibition mostly above about 40%, no sharp cut-off; inactive = mostly below about 27%
Target sequence (Q96LD8 whole entry, looked up): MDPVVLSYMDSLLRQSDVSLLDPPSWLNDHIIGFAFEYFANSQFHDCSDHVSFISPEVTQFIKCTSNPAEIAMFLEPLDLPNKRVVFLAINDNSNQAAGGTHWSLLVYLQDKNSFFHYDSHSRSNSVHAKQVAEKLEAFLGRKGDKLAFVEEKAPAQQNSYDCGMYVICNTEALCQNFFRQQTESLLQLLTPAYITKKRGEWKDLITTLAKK
SENP1 inh – inhibitors of human SENP1 SUMO protease catalytic domain; Q9P0U3; recombinant SENP1 catalytic domain, CyPet-SUMO1-YPet FRET cleavage; inhibition, % at 10 µM; actives 0.21% (n = 360,000); AID 624204;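 active = inhibition at least 30% at 10 µM, raw YFP signal under a set limit, fluorescence ratio 0.5 to 1.5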
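Assay system – human recombinant His6-tagged SENP1 catalytic domain enzyme · Input – SENP1 enzyme, 20 pM final · Buffer or medium – Tris pH 8 buffer plus EDTA, NaCl, BME, BSA, NP40, catalase · Schedule – 50 min reaction at room temperature · Technique – FRET read of cyan and yellow fluorescence · Control set – no-enzyme wells low, DMSO-plus-enzyme wells high control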
SENP8 block-2 – inhibitors of human SENP8 protease; actives 1.2% (n = 330,000); AID 2540; Q96LD8; purified SENP8, Z-RLRGG-aminoluciferin cleavage, luminescence; inhibition, % at 10 µM; in the data active = inhibition above about 50%
HSP90 refold inh – HSP90 refolding inhibition in rabbit reticulocyte lysate. luciferase refolding luminescence, 3 h. inhibition, % at 5.6 µM. actives 0.91% (n = 290,000);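 active = inhibition above the screen-wide mean plus 3 SD, computed separately per campaign, cut at about 16% in these data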;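 note: inhibitors lower the luminescence because luciferase stays unfolded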
SENP8 confirm – human SENP8 inhibition, confirmed | shares compounds with SENP7 block | Recombinant SENP8, Z-RLRGG-aminoluciferin luminescence, 60 min | inhibition, % at 12.5 µM | actives 40% (n = 6,200) | AID 488912;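 active = mean inhibition across replicates above about 50%, limit read from the data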
SENP6 confirm – human SENP6 inhibition, confirmed; shares compounds with SENP7 block; recombinant SENP6, Z-RLRGG-aminoluciferin luminescence; inhibition, % at 12.5 µM; actives 58% (n = 6,200); AID 488915
SENP7 confirm – confirmation of human SENP7 protease inhibitors. shares compounds with SENP7 block. recombinant SENP7, Z-RLRGG-aminoluciferin luminescence, 40 min. inhibition, % at 12.5 µM. actives 69% (n = 6,200). AID 488917
Casp3 select – caspase-3 inhibition (SENP selectivity assay); shares compounds with SENP7 block; purified caspase-3, Z-DEVD-aminoluciferin luminescence, 60 min; inhibition, % at 12.5 µM; actives 60% (n = 6,200);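 active = mean inhibition above about 50%, limit read from the data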
Luc interf – luminescence interference (SENP counter-screen) | shares compounds with SENP7 block | Pre-incubated SENP8/Z-RLRGG-aminoluciferin, luciferase luminescence interference | inhibition, % at 12.5 µM | actives 39% (n = 6,200);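 active = mean inhibition above about 50% when retested at one dose, limit read from the data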
Numbers stand for hits; . = inactive; / = no result given.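 Rule for the calls, unless noted: active = mean inhibition above about 50% in the one-dose retest (limit read from the data); inactive = the rest.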

SMILES	SENP6 inh	SENP7 block	SENP8 block-1	SENP1 inh	SENP8 block-2	HSP90 refold inh	SENP8 confirm	SENP6 confirm	SENP7 confirm	Casp3 select	Luc interf
Cc1ccc(NC(=O)Nc2ccc3c(c2)CCC3)cc1C	.	.	.	.	.	.	/	/	/	/	/
CCO/C=C1/C(=O)N(c2ccc(OC)cc2)C(=O)c2ccccc21	63	.	.	.	.	.	.	70	.	.	.
COCCNC(=O)c1c(N)n(CCCn2ccnc2)c2nc3ccccc3nc12	89	67	.	.	.	.	.	.	.	.	.
CC(C)(C)c1ccc(C(=O)Nc2cccc([N+](=O)[O-])c2)cc1	/	/	.	.	/	.	/	/	/	/	/
CCOc1ccc(/C=C\C(C)=N\O)cc1	91	.	.	.	84	.	90	90	100	93	90
Cc1[nH]n(-c2ccccc2)c(=O)c1N=Nc1ccc(Cl)cc1	.	.	.	.	.	.	/	/	/	/	/
CCCOC(=O)c1ccc(NC(=O)c2ccccc2OC)cc1	.	.	.	.	.	.	/	/	/	/	/
O=C(Oc1cccc(-c2cnc3ccccc3n2)c1)c1ccco1	60	52	.	.	59	.	.	.	76	61	.
O=C(/C=C/c1ccccc1Cl)Nc1ccncc1	62	.	.	.	.	.	.	.	68	.	58
Cc1cc(F)ccc1S(=O)(=O)N1CCCOC1CNC(=O)C(=O)NCCc1ccccc1 (stereo not given)	.	.	.	.	.	.	/	/	/	/	/
Cc1ccc([C@H]2C[C@H](O)[C@@H](n3cc(C4CC4)nn3)CN2C(=O)c2cccs2)cc1	/	/	.	.	/	/	/	/	/	/	/
O=C(/C=C/c1ccccc1Cl)Nc1cccnc1	93	93	.	.	86	.	.	92	100	89	90
N#Cc1c(N)n(CCOC(=O)c2cccc(Br)c2)c2nc3ccccc3nc12	.	.	.	.	.	.	/	/	/	/	/
O=C(Nc1ccc(Cl)cc1)c1ccc(Br)cc1F	50.7	.	.	.	.	.	.	.	.	.	.
O=S(=O)(Nc1ccc(-c2nc3cccnc3s2)cc1)c1ccc(Cl)s1	58	.	.	.	.	.	.	.	54	.	.
O=C(c1ccccc1)c1cnc(-c2ccc(Cl)cc2)s1	80	97	.	.	.	.	.	.	.	.	.
COc1cccc(OCc2ccc(Cl)cc2)c1C#N	91	97	.	.	93	.	84	96	100	88	.
O=C(CN1CCN(c2ccccn2)CC1)Nc1ccc([N+](=O)[O-])cc1C(=O)Nc1ccccc1F	.	.	.	.	.	.	/	/	/	/	/
O=C1CN(S(=O)(=O)c2ccc([N+](=O)[O-])cc2)CC(=O)N1	.	.	.	.	.	.	/	/	/	/	/
O=C(NCc1ccc(Cl)cc1Cl)C1CC(=O)N(Cc2ccccc2)C1 (stereo not given)	.	.	.	.	.	.	/	/	/	/	/
COc1ccc(C=NNC(=O)c2cc(C)oc2C)cc1O	79	86	.	.	80	/	88	85	96	94	83
O=[N+]([O-])c1ccc2oc(-c3ccccc3)nc2c1	.	77	.	.	.	.	.	.	.	.	.
Cc1cc(C(=O)COC(=O)c2ccc(Cl)c(S(N)(=O)=O)c2)c(C)n1CC1CCCO1 (stereo not given)	.	.	.	.	.	/	/	/	/	/	/
CC(=O)C(=Cc1ccccc1)c1ccccc1	/	/	.	.	/	/	/	/	/	/	/
CCO/C=C1/C(=O)N(CC)c2ccccc21	.	.	.	.	.	.	/	/	/	/	/
SMILES	SENP6 inh	SENP7 block	SENP8 block-1	SENP1 inh	SENP8 block-2	HSP90 refold inh	SENP8 confirm	SENP6 confirm	SENP7 confirm	Casp3 select	Luc interf
CCCOc1ccc(-c2nnc(-c3cccs3)o2)cc1	80	.	.	.	.	.	.	.	.	.	.
Cc1ccc(O)c(NC(=O)c2cc(-c3ccccc3Cl)on2)c1	.	63	.	.	.	.	.	.	.	.	.
COc1ccc(CCNC(=O)Cc2cccc(C(F)(F)F)c2)cc1OC	.	.	.	.	.	.	/	/	/	/	/
c1ccc2nc(-c3ccc(-n4ccnc4)cc3)ccc2c1	.	72	.	.	61	.	.	81	.	.	.
CCN(CC(=O)Nc1ccc(NC(C)=O)cc1)C(=O)c1cccc(S(=O)(=O)N2CCCC2)c1	.	.	.	.	.	/	/	/	/	/	/
Cc1ccsc1C(=O)OCC(=O)NC1CCCC1	.	.	.	.	.	/	/	/	/	/	/
Cc1ccc(/C=C2/CCc3c([nH]c4ccccc34)C2=O)cc1	.	68.0	.	.	.	.	.	.	.	.	.
Cc1cccc(N=Nc2cnc(N)s2)c1	55	.	.	.	.	.	52	.	70	.	.
Nc1[nH]n(-c2ccccc2)c(=O)c1N=Nc1ccc2c(c1)OCCO2	73	93	.	.	84	.	.	94	99	83	.
Cc1cccc(-n2c(C)nc3cc(C(=O)N4CCOCC4)ccc32)c1	.	.	.	.	.	.	/	/	/	/	/
COc1ccc(OC)c(S(=O)(=O)Oc2ccc(N)c3ccccc23)c1	94	.	.	.	72	/	.	.	.	.	.
CCOC(=O)[C@]12CCCC=C1N(CCC1=CCCCC1)C(=O)[C@H](CC(=O)NCC1CCCCC1)C2	/	/	.	.	/	/	/	/	/	/	/
NC(=Nc1ccc(Br)cc1)c1ccccc1	.	.	.	.	.	.	/	/	/	/	/
COc1ccc(-c2csc(Nc3cccc(C)n3)n2)cc1	90	81	.	.	88	.	.	81	96	54	.
O=C(Nc1ccc2c(c1)OCO2)c1ccc(COc2ccc3c(c2)CCC3)o1	54	.	.	.	.	.	.	.	.	.	.
Nc1cccc2cnccc12	91	.	.	.	89	.	.	.	.	.	.
COc1ccc(C2/C(=C(/O)c3ccc(Br)cc3)C(=O)C(=O)N2C)cc1OC (stereo not given)	.	58	.	.	.	.	.	.	.	.	.
